Data on nine compounds can be found in ChEMBL document CHEMBL2429848, “Proanthocyanidins from Spenceria ramalana and their effects on AGE formation in vitro and hyaloid-retinal vessel dilation in larval zebrafish in vivo” (J Nat Prod, 2013).

Data set [1] can be described thus: Antiglycation activity assessed as inhibition of advanced glycation end product formation after 7 days by spectrofluorometric analysis. In kind it is physicochemical. A digest of the protocol:
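Bovine serum albumin (10 mg/mL) in 50 mM phosphate buffer pH 7.4 with 0.02% sodium azide was mixed with 0.2 M fructose/glucose solution and serially diluted compound, with aminoguanidine as positive control. Samples were incubated 7 days at 37 °C and fluorescence read at ex 350/em 450 nm, in triplicate. IC50 came from least-squares regression of log concentration against remaining activity.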

For data set [2], the species on record is Danio rerio. Briefly: Toxicity in zebrafish flk:EGFP transgenic embryo at 10 to 20 uM treated 1 day post fertilization to 6 days post fertilization. The class given is organism-based. To be noted: in vivo.
For data set [3], the species on record is Danio rerio. Put plainly: Antidiabetic retinopathic activity in zebrafish flk:EGFP transgenic embryo assessed as reduction of high glucose-induced dilation of hyaloidretinal vessels at 20 uM treated 1 day postfertilization to 6 days postfertilization relative to control. The class given is functional. Further details: scale not given: the % may be the effect or the level left. A digest of the protocol:
(§1)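 flk:EGFP transgenic embryos, five per well, were kept from 1 dpf in egg water with 30 mM glucose plus compound (10 or 20 μM) until 6 dpf. They were then fixed in 4% PFA, and lenses were isolated with the optic disc up and imaged by fluorescence. Diameters were taken in 3–4 main branches up to the first sub-branch. Percentage inhibition = [1 − (Tn − Cav)/(HGav − Cav)] × 100, from three independent experiments.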

Data set [4] is filed under the species Danio rerio. Put plainly: Antidiabetic retinopathic activity in zebrafish flk:EGFP transgenic embryo assessed as reduction of high glucose-induced dilation of hyaloidretinal vessels at 10 uM treated 1 day postfertilization to 6 days postfertilization relative to control. The class given is functional. Further details: scale not given: the % may be the effect or the level left. A digest of the protocol:
as §1

Data set [5] is filed under the species Danio rerio. Briefly: Antidiabetic retinopathic activity in zebrafish flk:EGFP transgenic embryo assessed as reduction of high glucose-induced dilation of hyaloidretinal vessels at 10 to 20 uM treated 1 day post fertilization to 6 days post fertilization. The class given is functional, organism-based. A digest of the protocol: as §1

A word on the IC50: it is the concentration that gives 50% inhibition.

Each structure is given as a SMILES string. The source made the active and inactive calls. No cut-off for these calls is given here.

For the compound `N=C(N)NN` [PIMAGEDINE], in data set [1], the half-inhibitory concentration (IC50) is 966 µM.

On to `Oc1ccc([C@@H]2Oc3c(c(O)cc4c3[C@@H]3c5c(O)cc6c(c5O[C@](c5ccc(O)c(O)c5)(O4)[C@H]3O)[C@@H]3c4c(O)cc(O)cc4O[C@](c4ccc(O)cc4)(O6)[C@H]3O)C[C@H]2O)cc1`, for which the figures for the Activity entry in data set [2], in data set [3] and in data set [4] were “Non-toxic”, 164.1% and 157.7%, respectively. Besides, in data set [1], the IC50 was found to be 17.4 µM.

Regarding `Oc1ccc([C@H]2Oc3c(c(O)cc4c3[C@@H]3c5c(O)cc(O)cc5O[C@](c5ccc(O)cc5)(O4)[C@H]3O)C[C@@H]2O)cc1`, the outcome in data set [5] was Active. For the same compound, the 50% inhibitory concentration (IC50) in data set [1] stood at 33.5 µM.

As to `OC[C@H]1O[C@@H](O[C@@H]2Cc3c(O)cc4c(c3O[C@H]2c2ccc(O)cc2)[C@@H]2c3c(O)cc(O)cc3O[C@](c3ccc(O)cc3)(O4)[C@H]2O)[C@H](O)[C@@H](O)[C@@H]1O`, the outcome in data set [5] was Active. In data set [1], the half-inhibitory concentration (IC50) amounted to 32.1 µM.

Regarding `Oc1ccc([C@@H]2Oc3c(c(O)cc4c3[C@@H]3c5c(O)cc(O)cc5O[C@](c5ccc(O)cc5)(O4)[C@H]3O)C[C@H]2O)cc1`, the outcome in data set [5] was Active. Moreover, the IC50 in data set [1] amounted to 34.7 µM.

Regarding `Oc1ccc([C@@]23Oc4cc(O)cc(O)c4[C@@H](c4c(cc(O)c5c4O[C@H](c4ccc(O)c(O)c4)[C@@H](O)C5)O2)[C@@H]3O)cc1`, the Activity in data set [3] is recorded as 104%. In addition, in data set [1], the IC50 worked out at 14.1 µM.

In the case of `Oc1ccc([C@@H]2Oc3c(c(O)cc4c3[C@@H]3c5c(O)cc6c(c5O[C@](c5ccc(O)cc5)(O4)[C@H]3O)[C@@H]3c4c(O)cc(O)cc4O[C@](c4ccc(O)cc4)(O6)[C@H]3O)C[C@H]2O)cc1`, the result in data set [5] was Active. Moreover, the IC50 in data set [1] turned out to be 39.8 µM.

Regarding `O=C(O[C@@H]1Cc2c(O)cc(O)cc2O[C@@H]1c1ccc(O)c(O)c1)c1cc(O)c(O)c(O)c1` [EPICATECHIN GALLATE], the IC50 in data set [1] worked out at 15.1 µM.

On to `Oc1cc(O)c2c(c1)O[C@H](c1ccc(O)c(O)c1)[C@H](O)C2` [(-)-EPICATECHIN], for which, in data set [1], the half-inhibitory concentration (IC50) is 13.6 µM.
